Measurements taken from ChEMBL document CHEMBL1687925, “Structure-activity relationships of cycloalkylamide derivatives as inhibitors of the soluble epoxide hydrolase” (J Med Chem, 2011).
Values after ≈ are worked out from the molar mass of the structure shown.

Assays:
[1] = Inhibition of human soluble epoxide […] using fluorescent CMNPC as substrate after 10 mins by fluorometric assay
Procedure, shortened: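 Recombinant human sEH, expressed in Sf9 cells via baculovirus with a His tag that was later removed, purified by metal-affinity and anion-exchange chromatography. Enzyme at 1 nM final, preincubated with inhibitor 10 min at 30 °C in 25 mM Bis-Tris/HCl pH 7.0. CMNPC then added at 5 μM. 6-Methoxy-2-naphthaldehyde fluorescence (ex 330/em 465 nm) followed for 10 min. IC50 by regression of at least six points; mean of three runs.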

[2] = Aqueous solubility of the compound in […] phosphate buffer at pH 7.4; type: physicochemical
Procedure, shortened: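 Light-scattering method at 25± 1.5 °C. Compound in DMSO was added at varying concentrations to 0.1 M sodium phosphate, pH 7.4, at 5:95 (v/v) DMSO:buffer. Insolubility was read as the rise in turbidity, measured as optical density at 650 nm.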

[3] = Aqueous solubility of the compound in […] phosphate buffer at pH 7.4 relative to AUDA; type: physicochemical

SMILES	IC50 [1] [nM]	solubility [2] [µM]	fold change (FC) [3]
O=C(NCCCc1ccccc1)C1(c2ccccc2)CCCC1	> 1000	–	–
CCOC(=O)c1ccc(NC(=O)C23CC4CC(CC(C4)C2)C3)cc1	101	–	–
O=C(NCCCc1ccccc1)C1CCCC1	> 1000	–	–
COC(=O)C1C2C=CC(C2)C1C(=O)NCCCc1ccccc1 (stereo unspecified)	> 1000	–	–
COC(=O)c1ccc(CCNC(=O)C23CC4CC(CC(C4)C2)C3)cc1	230	–	–
O=C(NCCCc1ccccc1)C1CCCCC1	235	–	–
COC(=O)C1CCC(C(=O)NCCCc2ccccc2)CC1 (stereo unspecified)	78	–	–
O=C(NCCCCc1ccccc1)C12CC3CC(CC(C3)C1)C2	180	–	–
O=C(NCCCc1ccccc1)[C@@H]1C[C@H]1c1ccccc1 (relative stereo)	288	–	–
O=C(NCCCc1ccccc1)C12CC3CC(CC(C3)C1)C2	41	–	–
O=C(NCCc1ccccc1)C12CC3CC(CC(C3)C1)C2	230	–	–
O=C(O)C1CCC(C(=O)NCCCc2ccccc2)CC1 (stereo unspecified)	> 1000	–	–
O=C(NCCCc1ccccc1)C1CCCO1 (stereo unspecified)	> 1000	–	–
O=C(NCCCc1ccccc1)C1CCc2ccccc2C1 (stereo unspecified)	15	–	–
COC(=O)c1ccc(CNC(=O)c2ccc3cc(O)ccc3c2)cc1	1.8	31 (≈ 10.4 µg/mL)	–
O=C(NCCCc1ccccc1)C1(c2ccccc2)CC1	> 1000	–	–
COc1ccc(NC(=O)C23CC4CC(CC(C4)C2)C3)cc1	> 1000	–	–
O=C(NCCCc1ccccc1)C1CCC(O)CC1 (stereo unspecified)	> 1000	–	–
O=C(NCCCc1ccccc1)C1CCC(C(F)(F)F)CC1 (stereo unspecified)	64	–	–
O=C(NCc1ccccc1)C12CC3CC(CC(C3)C1)C2	> 1000	–	–
O=C1CCC(C(=O)NCCCc2ccccc2)CC1	> 1000	–	–

The next lines start with the values.

IC50 [1] [nM]	solubility [2] [µM]	fold change (FC) [3]	SMILES
723	–	–	CN(CCCc1ccccc1)C(=O)C12CC3CC(CC(C3)C1)C2
58	–	–	CC(C)(C)C1CCC(C(=O)NCCCc2ccccc2)CC1 (stereo unspecified)
9.1	125 (≈ 40.9 µg/mL)	2	COC(=O)c1ccc(CNC(=O)C23CC4CC(CC(C4)C2)C3)cc1
2.1	125 (≈ 40.4 µg/mL)	2	COC(=O)c1ccc(CNC(=O)C2CCc3ccccc3C2)cc1 (stereo unspecified)
243	–	–	O=C(NCCCc1ccccc1)C1CCC(CO)CC1 (stereo unspecified)
65	–	–	COC(=O)c1ccc2cc(NC(=O)C34CC5CC(CC(C5)C3)C4)ccc2c1
2.4	15 (≈ 5.24 µg/mL)	–	COC(=O)c1ccc(CNC(=O)c2ccc3cc(OC)ccc3c2)cc1
222	–	–	O=C(NCCCc1ccccc1)C1CC=CCC1 (stereo unspecified)
–	63 (≈ 24.7 µg/mL)	–	O=C(O)CCCCCCCCCCCNC(=O)NC12CC3CC(CC(C3)C1)C2
> 1000	–	–	COC(=O)C1CCCCC1C(=O)NCCCc1ccccc1 (stereo unspecified)
6.6	31 (≈ 9.9 µg/mL)	–	COC(=O)c1ccc(CNC(=O)c2ccc3ccccc3c2)cc1
> 1000	–	–	O=C(NCCCc1ccccc1)C1CC1
> 1000	–	–	O=C(NCCCc1ccccc1)C1CCOCC1
